From article PMC11904481 (ESMO Open, 2025)
Where “and” joins values, the source holds several entries; their conditions need not be identical. Equal entries are not always repeated.

Test system: patients with locally advanced unresectable or metastatic, relapsed and/or refractory nonhematological malignancies
Test: Phase I safety: adverse events
Assay type: in vivo, human
How it was run: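 Adverse events were graded by NCI CTCAE v4.03 across three i.v. schedules of the test compound (0.45-11.3 mg/kg; weekly per 28-day cycle, or days 1, 4, 8 ±11, 15 per 21-day cycle). Special-interest events covered retinal dysfunction symptoms and documented retinal disorders. Clustered signs were grouped as 'infusion reaction'. QTc was calculated with the Fridericia correction.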

[1] = schedule 3 cohort 5, 11.3 mg/kg
[2] = schedule 3 cohort 6, 11.3 mg/kg
[3] = schedules 1/2 cohort 1, 0.45 mg/kg

## O=C1Nc2cc3[nH]nc(-c4ccncc4)c3cc2CN1Cc1ccccc1 [KO-947]
All schedules
  deaths due to treatment-related TEAEs: No deaths
  dose interruptions due to toxicity: 14 patients
  dose reductions due to toxicity: 7 patients
  retinal vein occlusion: no reports
Cycle 1, range, 0-114 days
  median time to resolution of ocular events: 3 days
Schedule 3
  AESI blurred vision: 33%
  grade ≥3 TEAE: infusion-related reaction: 7%
  grade ≥3 TEAE: respiratory tract infection: 7%
  patients discontinued owing to AEs: 15%
  patients with at least one AESI: 82%
  patients with grade ≥3 TEAEs: 67%
  patients with grade ≥3 treatment-related TEAEs: 15%
  treatment-related QTc prolongation: 11%
  treatment-related blurred vision: 33.3% and 33%
  treatment-related dyspepsia: 11%
  treatment-related macular edema: 15%
  treatment-related photopsia: 15%
  treatment-related retinal detachment: 15%
  treatment-related vitreous floaters: 11%
Schedule 3 cohort 1, 3.6 mg/kg
  AESI: Blurred vision: 0 n (%)
  AESI: Detachment of retinal pigment epithelium: 0 n (%)
  AESI: Eye disorders: 2 (67) n (%)
  AESI: Macular edema: 0 n (%)
  AESI: Patients with ≥1 AE: 2 (67) n (%)
  AESI: Photopsia: 0 n (%)
  AESI: Retinal detachment: 0 n (%)
  AESI: Subretinal fluid: 1 (33) n (%)
  AESI: Total number of AEs: 4 n
  AESI: Vitreous floaters: 2 (67) n (%)
  Patients with ≥1 treatment-related TEAE: 2 (67) n (%)
  Total number of treatment-related TEAEs: 11 n
  Treatment-related TEAE: Blurred vision: 0 n (%)
  Treatment-related TEAE: Dermatitis acneiform: 0 n (%)
  Treatment-related TEAE: Diarrhea: 0 n (%)
  Treatment-related TEAE: Dyspepsia: 0 n (%)
  Treatment-related TEAE: Infusion-related reaction: 0 n (%)
  Treatment-related TEAE: Macular edema: 0 n (%)
  Treatment-related TEAE: Photopsia: 0 n (%)
  Treatment-related TEAE: QTc prolongation: 0 n (%)
  Treatment-related TEAE: Retinal detachment: 0 n (%)
  Treatment-related TEAE: Subretinal fluid: 1 (33) n (%)
  Treatment-related TEAE: Vitreous floaters: 2 (67) n (%)
Schedule 3 cohort 2, 4.8 mg/kg
  AESI: Blurred vision: 0 n (%)
  AESI: Detachment of retinal pigment epithelium: 0 n (%)
  AESI: Eye disorders: 2 (67) n (%)
  AESI: Macular edema: 0 n (%)
  AESI: Patients with ≥1 AE: 2 (67) n (%)
  AESI: Photopsia: 0 n (%)
  AESI: Retinal detachment: 1 (33) n (%)
  AESI: Subretinal fluid: 1 (33) n (%)
  AESI: Total number of AEs: 2 n
  AESI: Vitreous floaters: 0 n (%)
  Patients with ≥1 treatment-related TEAE: 3 (100) n (%)
  Total number of treatment-related TEAEs: 9 n
  Treatment-related TEAE: Blurred vision: 0 n (%)
  Treatment-related TEAE: Dermatitis acneiform: 0 n (%)
  Treatment-related TEAE: Diarrhea: 1 (33) n (%)
  Treatment-related TEAE: Dyspepsia: 0 n (%)
  Treatment-related TEAE: Infusion-related reaction: 0 n (%)
  Treatment-related TEAE: Macular edema: 0 n (%)
  Treatment-related TEAE: Photopsia: 0 n (%)
  Treatment-related TEAE: QTc prolongation: 0 n (%)
  Treatment-related TEAE: Retinal detachment: 1 (33) n (%)
  Treatment-related TEAE: Subretinal fluid: 1 (33) n (%)
  Treatment-related TEAE: Vitreous floaters: 0 n (%)
Schedule 3 cohort 3, 6.4 mg/kg
  AESI: Blurred vision: 3 (33) n (%)
  AESI: Detachment of retinal pigment epithelium: 0 n (%)
  AESI: Eye disorders: 7 (78) n (%)
  AESI: Macular edema: 1 (11) n (%)
  AESI: Patients with ≥1 AE: 7 (78) n (%)
  AESI: Photopsia: 1 (11) n (%)
  AESI: Retinal detachment: 1 (11) n (%)
  AESI: Subretinal fluid: 2 (22) n (%)
  AESI: Total number of AEs: 11 n
  AESI: Vitreous floaters: 0 n (%)
  Patients with ≥1 treatment-related TEAE: 8 (89) n (%)
  Total number of treatment-related TEAEs: 19 n
  Treatment-related TEAE: Blurred vision: 3 (33) n (%)
  Treatment-related TEAE: Dermatitis acneiform: 0 n (%)
  Treatment-related TEAE: Diarrhea: 1 (11) n (%)
  Treatment-related TEAE: Dyspepsia: 1 (11) n (%)
  Treatment-related TEAE: Infusion-related reaction: 2 (22) n (%)
  Treatment-related TEAE: Macular edema: 1 (11) n (%)
  Treatment-related TEAE: Photopsia: 1 (11) n (%)
  Treatment-related TEAE: QTc prolongation: 0 n (%)
  Treatment-related TEAE: Retinal detachment: 1 (11) n (%)
  Treatment-related TEAE: Subretinal fluid: 2 (22) n (%)
  Treatment-related TEAE: Vitreous floaters: 0 n (%)
Schedule 3 cohort 4, 7.2 mg/kg
  AESI: Blurred vision: 1 (33) n (%)
  AESI: Detachment of retinal pigment epithelium: 1 (33) n (%)
  AESI: Eye disorders: 3 (100) n (%)
  AESI: Macular edema: 1 (33) n (%)
  AESI: Patients with ≥1 AE: 3 (100) n (%)
  AESI: Photopsia: 1 (33) n (%)
  AESI: Retinal detachment: 1 (33) n (%)
  AESI: Subretinal fluid: 0 n (%)
  AESI: Total number of AEs: 14 n
  AESI: Vitreous floaters: 0 n (%)
  Patients with ≥1 treatment-related TEAE: 3 (100) n (%)
  Total number of treatment-related TEAEs: 38 n
  Treatment-related TEAE: Blurred vision: 1 (33) n (%)
  Treatment-related TEAE: Dermatitis acneiform: 1 (33) n (%)
  Treatment-related TEAE: Diarrhea: 2 (67) n (%)
  Treatment-related TEAE: Dyspepsia: 1 (33) n (%)
  Treatment-related TEAE: Infusion-related reaction: 1 (33) n (%)
  Treatment-related TEAE: Macular edema: 1 (33) n (%)
  Treatment-related TEAE: Photopsia: 1 (33) n (%)
  Treatment-related TEAE: QTc prolongation: 0 n (%)
  Treatment-related TEAE: Retinal detachment: 1 (33) n (%)
  Treatment-related TEAE: Subretinal fluid: 0 n (%)
  Treatment-related TEAE: Vitreous floaters: 0 n (%)
[1]
  AESI: Blurred vision: 4 (67) n (%)
  AESI: Detachment of retinal pigment epithelium: 1 (17) n (%)
  AESI: Eye disorders: 6 (100) n (%)
  AESI: Macular edema: 2 (33) n (%)
  AESI: Patients with ≥1 AE: 6 (100) n (%)
  AESI: Photopsia: 1 (17) n (%)
  AESI: Retinal detachment: 1 (17) n (%)
  AESI: Subretinal fluid: 1 (17) n (%)
  AESI: Total number of AEs: 16 n
  AESI: Vitreous floaters: 1 (17) n (%)
  Patients with ≥1 treatment-related TEAE: 6 (100) n (%)
  Total number of treatment-related TEAEs: 50 n
  Treatment-related TEAE: Blurred vision: 4 (67) n (%)
  Treatment-related TEAE: Dermatitis acneiform: 4 (67) n (%)
  Treatment-related TEAE: Diarrhea: 2 (33) n (%)
  Treatment-related TEAE: Dyspepsia: 1 (17) n (%)
  Treatment-related TEAE: Infusion-related reaction: 2 (33) n (%)
  Treatment-related TEAE: Macular edema: 2 (33) n (%)
  Treatment-related TEAE: Photopsia: 1 (17) n (%)
  Treatment-related TEAE: QTc prolongation: 1 (17) n (%)
  Treatment-related TEAE: Retinal detachment: 1 (17) n (%)
  Treatment-related TEAE: Subretinal fluid: 1 (17) n (%)
  Treatment-related TEAE: Vitreous floaters: 1 (17) n (%)
[2]
  AESI: Blurred vision: 1 (33) n (%)
  AESI: Detachment of retinal pigment epithelium: 1 (33) n (%)
  AESI: Eye disorders: 2 (67) n (%)
  AESI: Macular edema: 0 n (%)
  AESI: Patients with ≥1 AE: 2 (67) n (%)
  AESI: Photopsia: 1 (33) n (%)
  AESI: Retinal detachment: 0 n (%)
  AESI: Subretinal fluid: 1 (33) n (%)
  AESI: Total number of AEs: 3 n
  AESI: Vitreous floaters: 0 n (%)
  Patients with ≥1 treatment-related TEAE: 3 (100) n (%)
  Total number of treatment-related TEAEs: 9 n
  Treatment-related TEAE: Blurred vision: 1 (33) n (%)
  Treatment-related TEAE: Dermatitis acneiform: 1 (33) n (%)
  Treatment-related TEAE: Diarrhea: 0 n (%)
  Treatment-related TEAE: Dyspepsia: 0 n (%)
  Treatment-related TEAE: Infusion-related reaction: 1 (33) n (%)
  Treatment-related TEAE: Macular edema: 0 n (%)
  Treatment-related TEAE: Photopsia: 1 (33) n (%)
  Treatment-related TEAE: QTc prolongation: 2 (67) n (%)
  Treatment-related TEAE: Retinal detachment: 0 n (%)
  Treatment-related TEAE: Subretinal fluid: 1 (33) n (%)
  Treatment-related TEAE: Vitreous floaters: 0 n (%)
Schedule 3 total N = 27
  AESI: Blurred vision: 9 (33) n (%)
  AESI: Eye disorders: 22 (82) n (%)
  AESI: Macular edema: 4 (15) n (%)
  AESI: Patients with ≥1 AE: 22 (82) n (%)
  AESI: Photopsia: 4 (15) n (%)
  AESI: Retinal detachment: 4 (15) n (%)
  AESI: Subretinal fluid: 6 (22) n (%)
  AESI: Total number of AEs: 50 n
  AESI: Vitreous floaters: 3 (11) n (%)
  Patients with ≥1 treatment-related TEAE: 25 (93) n (%)
  Total number of treatment-related TEAEs: 136 n
  Treatment-related TEAE: Blurred vision: 9 (33) n (%)
  Treatment-related TEAE: Dermatitis acneiform: 6 (22) n (%)
  Treatment-related TEAE: Diarrhea: 6 (22) n (%)
  Treatment-related TEAE: Dyspepsia: 3 (11) n (%)
  Treatment-related TEAE: Infusion-related reaction: 6 (22) n (%)
  Treatment-related TEAE: Macular edema: 4 (15) n (%)
  Treatment-related TEAE: Photopsia: 4 (15) n (%)
  Treatment-related TEAE: QTc prolongation: 3 (11) n (%)
  Treatment-related TEAE: Retinal detachment: 4 (15) n (%)
  Treatment-related TEAE: Subretinal fluid: 6 (22) n (%)
  Treatment-related TEAE: Vitreous floaters: 3 (11) n (%)
[3]
  AESI: Blurred vision: 0 n (%)
  AESI: Eye disorders: 0 n (%)
  AESI: Macular edema: 0 n (%)
  AESI: Retinal edema: 0 n (%)
  AESI: Subretinal fluid: 0 n (%)
  AESI: Vitreous floaters: 0 n (%)
  Patients with ≥1 AESI: 0 n (%)
  Patients with ≥1 treatment-related TEAE: 1 (100) n (%)
